# M5 antag: human M5 muscarinic receptor antagonists, primary screen, CHO cells, Fluo-8 calcium fluorescence | 360,000 compounds, 0.59% hits | Muscarinic acetylcholine receptor M5 (Homo sapiens), P08912 | CHO-hM5 cells, ACh EC80 | inhibition, % at 3 µM;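 active = inhibition above a per-plate cutoff, the mean of that plate's test compounds plus 3 SD, cut at about 27% in these data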;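 also: 0% = acetylcholine EC80 with DMSO and 100% = DMSO without agonist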
# Target sequence (P08912 whole entry, looked up): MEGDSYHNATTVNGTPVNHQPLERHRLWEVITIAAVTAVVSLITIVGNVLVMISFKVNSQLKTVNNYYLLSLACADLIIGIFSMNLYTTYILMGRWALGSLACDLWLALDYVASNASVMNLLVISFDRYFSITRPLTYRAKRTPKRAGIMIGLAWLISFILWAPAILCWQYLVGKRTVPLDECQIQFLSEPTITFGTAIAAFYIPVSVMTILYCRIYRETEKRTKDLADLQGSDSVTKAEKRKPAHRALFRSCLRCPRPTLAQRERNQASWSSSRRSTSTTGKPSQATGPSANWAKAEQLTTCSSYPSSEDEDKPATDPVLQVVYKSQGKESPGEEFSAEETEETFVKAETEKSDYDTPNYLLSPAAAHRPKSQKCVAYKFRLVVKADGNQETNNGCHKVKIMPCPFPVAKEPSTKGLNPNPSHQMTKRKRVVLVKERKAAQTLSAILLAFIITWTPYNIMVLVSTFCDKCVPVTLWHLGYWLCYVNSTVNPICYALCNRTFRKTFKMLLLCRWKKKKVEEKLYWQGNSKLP
# M5 PAM: human M5 muscarinic receptor positive allosteric modulators, primary screen, CHO-K1 cells, Fluo-8 calcium fluorescence | Muscarinic acetylcholine receptor M5 (Homo sapiens), P08912 | CHO-K1 hM5, ACh EC20 PAM; 0% = ACh EC20, 100% = ACh EC100 | activation, % at 3 µM | 360,000 compounds, 0.3% hits | AID 624038, 2012;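 active = activation above the run cutoff, the mean activation of all test compounds plus 3 SD, cut at about 18% in these data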
#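 system = human M5 receptor in CHO-K1 cells | compound = one concentration, 3 µM final (nominal) | schedule = Post-acetylcholine fluorescence recording 140 s | signal = Fluo-8 calcium dye fluorescence, kinetic read | benchmarks = low control EC20 acetylcholine (0%), high control EC100 acetylcholine (100%) | repeats = singlicate, one well per test compound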
# M4 ag: human M4 muscarinic receptor agonists, primary screen, CHO-K1 cells, Fluo-8 calcium fluorescence; Muscarinic acetylcholine receptor M4 (Homo sapiens), P08173; CHO-K1 hM4/Gqi5; vehicle 0%, full acetylcholine response 100%; activation, % at 3 µM; 360,000 compounds, 0.14% hits;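 active = activation above the run mean over all test wells plus 3 SD, cut at about 32% in these data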;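 also: peak over basal fluorescence ratio per well then scaled between controls; 0% = DMSO wells and 100% = acetylcholine at EC100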
# M4 antag: human M4 muscarinic receptor antagonists, primary screen, CHO cells, Fluo-8 calcium fluorescence | Muscarinic acetylcholine receptor M4 (Homo sapiens), P08173 | CHO-hM4 cells, ACh EC80 | inhibition, % at 3 µM | 360,000 compounds, 0.73% hits;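 active = inhibition above its plate's cutoff, the mean inhibition of sample wells plus 3 SD, cut at about 27% in these data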;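 also: 0% = acetylcholine EC80 with DMSO and 100% = DMSO without agonist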
# CHRM4 PAM: human M4 muscarinic receptor positive allosteric modulators, primary screen, CHO-K1 cells, Fluo-8 calcium fluorescence | Muscarinic acetylcholine receptor M4 (Homo sapiens), P08173 | CHO-K1 hM4/Gqi5, ACh EC20; 0% = ACh EC20, 100% = maximal ACh | activation, % at 3 µM | 360,000 compounds, 0.4% hits;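 active = activation above its plate's cutoff, the mean activation of sample wells plus 3 SD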
# CHRM5 agonist: human M5 muscarinic receptor agonists, primary screen, CHO-K1 cells, Fluo-8 calcium fluorescence. Muscarinic acetylcholine receptor M5 (Homo sapiens), P08912. AID 624037, 2012. activation, % at 3 µM. CHO-K1 hM5 cells; 0% DMSO wells, 100% maximal acetylcholine response. 360,000 compounds, 0.19% hits;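 active = activation above the run's mean over test compounds plus 3 SD, cut at about 23% in these data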;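 also: signal is peak over basal fluorescence ratio across the kinetic read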
# An asterisk follows results filed as active. Rows were chosen to be rich in hits. Some 1.9% of all compounds tested hit in one or more screens of this group.
SMILES,M5 antag,M5 PAM,M4 ag,M4 antag,CHRM4 PAM,CHRM5 agonist
CC(=O)c1cccc(NC(=S)NC(=O)c2ccc(C)cc2)c1,4,8,1,-2,26*,-3
CCN(CC)CCNC(=O)c1ccc2c(=O)n(C3CCCC3)c(=S)[nH]c2c1,1,-3,2,27*,-27,-8
Cc1cc(C)nc(SCC(=O)Nc2ccnc3ccccc23)n1,35*,-20,14,10,-8,7
Cc1[nH]nc2c1/C(=N/O)CC(c1ccccc1)C2 (centres undefined),2,-2,1,5,4,1
C=Cn1cc[n+](CC(=O)C(C)(C)C)c1,6,-4,0,4,-4,-10
Cn1c(=O)c2[nH]c(CCc3ccncc3)nc2n(C)c1=O,-13,13,1,-4,7,4
CCCC(C)C(=O)Nc1ccc(S(N)(=O)=O)cc1 (centres undefined),-9,8,1,-7,23*,-3
CCN(CC)CCn1c(=S)[nH]c2cc3c(cc2c1=O)OCO3,-3,-4,0,-8,7,1
O=C(CCSc1nnc(-c2ccco2)o1)Nc1ccc(F)cc1,2,7,4,-1,-3,3
C[C@H](NC(=O)c1ccco1)C(=O)NCc1cccs1,-13,8,0,-3,0,4
COCC#Cc1ccc2c(c1)O[C@@H](CN(C)S(=O)(=O)c1cccc(F)c1)[C@@H](C)CN([C@H](C)CO)S2(=O)=O,0,-1,8,-2,-1,0
Cc1ccc2nc(SCC(=O)N3CCC(Cc4ccccc4)CC3)nc(=O)n2c1,5,-18,35*,-7,-15,-3
C=CCN(C(=O)c1ccc2c(c1)nnn2C)c1ccccc1,10,2,0,3,-2,-5
CCOc1ccc(/C=N/NC(=O)c2nnn(-c3nonc3N)c2-c2cccs2)cc1,7,6,33*,3,-2,33*
CCN1C(=O)/C(=C\N2CCCCCC2)SC1=S,32*,-22,2,69*,-22,-6
CCN1CCCC1CN(Cc1cc2c(C)cc(C)cc2[nH]c1=O)C(=O)NC1CCCCC1 (centres undefined),-2,0,0,36*,-9,-6
Fc1ccc(C(CCCn2nnc(-c3cccnc3)n2)c2ccc(F)cc2)cc1,22,-54,6,29*,-18,-10
O=C(Nc1ccc(-c2ccco2)cc1)C1CCCN(Cc2ccco2)C1 (centres undefined),5,-4,2,9,-1,-2
O=C(NCCCN1CCOCC1)c1ccc(Sc2cccc(Cl)c2)c([N+](=O)[O-])c1,6,-15,3,47*,-16,-6
Nc1nonc1-n1nnc(C(=O)N/N=C/c2ccccc2Cl)c1CN1CCOCC1,7,-2,0,-6,16*,-7
CC1(C(=O)NS(=O)(=O)c2ccc(F)cc2F)CCN1C(=O)CCc1ccc(Cl)cc1Cl (centres undefined),-2,5,1,-4,2,1
CC(C)(C)OC(=O)C[C@@H]1C/C=C\C[C@@H](CC(=O)N(CCO)Cc2ccccc2)C(=O)N[C@@H](c2ccccc2)COC1=O,29*,-26,16,4,-2,0
COc1ccc(OC)c(-c2cc(C(=O)N3CCN(c4ncccn4)CC3)c3ccccc3n2)c1,31*,-21,15,22,-9,2
COc1ccc(/C=C2\SC(=O)NC2=S)cc1OC,12,-18,33*,20,-28,11
O=C1N/C(=N/c2ccccn2)SC1Cc1ccccc1 (centres undefined),1,-1,0,-2,7,3
SMILES,M5 antag,M5 PAM,M4 ag,M4 antag,CHRM4 PAM,CHRM5 agonist
O=C(NC(Nc1nc2ccc([N+](=O)[O-])cc2s1)(C(F)(F)F)C(F)(F)F)c1cccnc1,26,-15,14,8,-7,9
COc1ccc2c(c1)c(CCNNC(=O)C(C)(C)C)c(C)n2C(=O)c1ccc(Cl)cc1,4,-2,-1,-9,16,-8
N#C/C(=C\c1coc2ccc(O)cc2c1=O)C(=O)Nc1nc2ccccc2s1,48*,-28,67*,39*,-38,105*
Cc1ccc(OCc2nc(-c3ccc(-n4cccc4)cc3)no2)cc1C,9,-2,-1,-12,3,0
CC(C)(O)C#Cc1ccc(CN2CCN(C3CCCCC3)C(CCO)C2)s1 (centres undefined),-2,4,0,27*,-22,-8
CC1=NNC(=O)/C1=C\c1cn(-c2ccccc2)nc1-c1ccccc1,32*,6,12,39*,-18,28*
CCOc1cc(-c2noc(N)c2C#N)cc(OCC)c1OCC,-1,-3,0,-4,4,-4
Cc1cc(C)c2sc(NC(=O)C3=COCCO3)nc2c1,2,0,3,-9,22*,-1
CCS(=O)(=O)N1CCC(NC(=O)C(Cc2cccc(OC)c2OC)NC(C)=O)CC1 (centres undefined),-13,3,1,-18,18*,6
NC(Cc1ccc(F)cc1)c1csc(NC(=O)NC(c2ccccc2)c2ccccc2)n1 (centres undefined),3,-1,17,28*,7,2
COCCn1c(=NC(=O)CCS(=O)(=O)c2ccccc2)sc2ccccc21,-1,-2,9,2,-4,-1
CC(C)CN1Cc2ccccc2Oc2cc(Br)ccc2S1(=O)=O,1,12,9,-8,25*,22
CC(C)N1CSC(=S)N(Cc2ccccc2)C1,-16,18*,1,-5,11,5
O=C(NCc1ccc(F)cc1)C1CCCN(S(=O)(=O)c2cccc3nonc23)C1 (centres undefined),-26,20*,3,-13,7,3
O=C(NN1CCCCC1)c1ccc(COc2ccc(Cl)cc2)cc1,6,-7,2,2,-3,1
C/C(CS(=O)(=O)c1ccc(Cl)c(Cl)c1)=N/NC(N)=S,5,-2,3,-5,-1,-2
O=C1C2CSCN2C(=O)CN1CCCN1CCN(C(c2ccccc2)c2ccccc2)CC1 (centres undefined),21,-19,1,32*,-16,-10

# Assay outcomes as filed in PubChem BioAssay.
